Screening data from PubChem BioAssay.
A selection: hits, their analogues and other compounds. The true share with any hit is near 1.3%.
PAD4 FP inh: human PAD4 inhibitors, primary screen, biochemical, fluorescence polarization, 1536-well format; recombinant PAD4, RCA probe fluorescence polarization; Protein-arginine deiminase type-4 (Homo sapiens), Q9UM07; inhibition, % at 6.36 µM; 330,000 tested, 0.41% active;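 active means percent inhibition above a cutoff equal to the mean of all tested compounds plus 3 SD, cut at about 15% in these data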;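 further: 0% = PAD4 with RCA probe and DMSO and 100% = probe without PAD4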
Fam108B counter: mouse Fam108B serine hydrolase inhibitors, primary screen, counter-screen for RBBP9 inhibitor project, biochemical, fluorescence polarization. inhibition, % at 9.51 µM. 300,000 tested, 0.33% active. recombinant Fam108B, FP-Rh probe fluorescence polarization;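 active means inhibition above the screen mean inhibition plus 3 SD, computed separately per campaign, cut at about 18% in these data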;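 further: inhibitors lower polarization as less probe binds the enzyme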
LYPLA1 counter: LYPLA1 inhibitors, primary screen, counter-screen for PME1 inhibitor project, biochemical, fluorescence polarization, FP-Rh probe ABPP | Acyl-protein thioesterase 1 (Homo sapiens), O75608 | recombinant LYPLA1 | inhibition, % at 5.9 µM | 320,000 tested, 0.16% active;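 active means inhibition above the mean of all tested compounds plus 3 SD, set per campaign, cut at about 14% in these data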;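 further: inhibitors block serine hydrolase probe labeling of LYPLA1 so polarization falls; 0% = enzyme with DMSO and 100% = wells lacking LYPLA1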
PME-1 inh: PME-1 inhibitors via competitive probe labeling, primary screen, biochemical, fluorescence polarization, FP-Rh probe, HTS; Protein phosphatase methylesterase 1 (Homo sapiens), Q9Y570; recombinant PME-1; inhibition, % at 5.9 µM; 320,000 tested, 0.53% active; AID 2130, 2009;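 active means inhibition above the campaign mean of all compounds plus 3 SD, cut at about 26% in these data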;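 further: competitive labeling of PME-1 active site by serine hydrolase directed probe; 0% = PME-1 with DMSO and 100% = wells lacking PME-1 enzyme; inhibitors block probe labeling so polarization falls and inhibition rises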
Target sequence (Q9Y570 whole entry, looked up): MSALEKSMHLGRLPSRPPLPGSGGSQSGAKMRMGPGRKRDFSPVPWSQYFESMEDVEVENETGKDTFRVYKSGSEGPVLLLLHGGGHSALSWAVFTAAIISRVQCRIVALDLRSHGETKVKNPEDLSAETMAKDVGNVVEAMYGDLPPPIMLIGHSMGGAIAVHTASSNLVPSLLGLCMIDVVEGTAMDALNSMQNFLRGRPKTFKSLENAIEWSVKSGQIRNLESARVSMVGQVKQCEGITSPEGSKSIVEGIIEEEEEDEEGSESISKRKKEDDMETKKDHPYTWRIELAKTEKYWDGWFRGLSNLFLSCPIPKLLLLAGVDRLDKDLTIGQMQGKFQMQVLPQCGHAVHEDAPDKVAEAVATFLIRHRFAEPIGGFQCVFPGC
LYPLA2 counter: LYPLA2 inhibitors, primary screen, counter-screen for PME1 inhibitor project, biochemical, fluorescence polarization, FP-Rh probe ABPP. Acyl-protein thioesterase 2 (Homo sapiens), O95372. recombinant LYPLA2. inhibition, % at 5.9 µM. 320,000 tested, 0.38% active;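 active means inhibition above the screen-wide mean plus 3 SD, limit set per campaign, cut at about 26% in these data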;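 further: 0% = LYPLA2 with DMSO and 100% = wells lacking LYPLA2 enzyme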
Target sequence (O95372 whole entry, looked up): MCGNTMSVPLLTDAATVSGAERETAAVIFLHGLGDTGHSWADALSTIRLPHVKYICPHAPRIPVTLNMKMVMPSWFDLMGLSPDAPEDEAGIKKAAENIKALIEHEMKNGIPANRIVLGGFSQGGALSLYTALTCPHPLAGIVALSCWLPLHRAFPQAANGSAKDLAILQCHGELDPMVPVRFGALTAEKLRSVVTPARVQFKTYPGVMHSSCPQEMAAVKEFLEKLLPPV
RBBP9 inh: human RBBP9 inhibitors, primary screen, biochemical, fluorescence polarization, FP-Rh probe, HTS | Serine hydrolase RBBP9 (Homo sapiens), O75884 | recombinant RBBP9 | inhibition, % at 7.94 µM | 220,000 tested, 0.2% active | AID 1515, 2009;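 active means inhibition above the campaign mean of all tested compounds plus 3 SD, cut at about 14% in these data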;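 further: plate controls were DMSO wells with RBBP9 for no effect and wells lacking RBBP9 protein for full effect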
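Test system – recombinant human RBBP9 · Input – RBBP9 2.5 µM in dispensing solution, pre-mixing · Medium – Tris buffer pH 8.0, NaCl, Pluronic · Schedule – preincubation 30 min plus labeling 45 min at 25 °C · Measured by – fluorescence polarization · Measure – % inhibition · Controls – DMSO and no-protein wells · Replicates – one well per compound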
LYPLA2 conf: LYPLA2 inhibitors, retest, confirmation, counter-screen for PME1 inhibitor project, biochemical, fluorescence polarization, FP-Rh probe ABPP. shares compounds with LYPLA2 counter. recombinant LYPLA2. inhibition, % at 5.9 µM. 1,100 tested, 72% active. AID 2232, 2010;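 active means mean inhibition across replicates above the hit cutoff set in the primary screen, cut at about 26% in these data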;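 further: blocked labeling of the enzyme by serine hydrolase FP-Rh probe lowers polarization; 0% = enzyme with DMSO and 100% = wells lacking LYPLA2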
LYPLA2 ABPP: LYPLA2 inhibitors in proteome, late-stage follow-up, gel-based competitive ABPP, fluorescence, assay provider. shares compounds with LYPLA2 counter. rhLYPLA2 in mouse brain proteome, gel ABPP FP-Rh. inhibition, % at 20 µM. 150 tested, 30% active. AID 652029, 2013;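 active means inhibition of LYPLA2 enzyme probe labeling above about 50%, limit read from the data; inactive means inhibition below that limit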;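 further: loss of FP-Rh probe labeling of the LYPLA2 gel band measured as band density; 0% = DMSO only control band and 100% = blank gel background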
The depositor's hits bear a star; . = no result given.

SMILES	PAD4 FP inh	Fam108B counter	LYPLA1 counter	PME-1 inh	LYPLA2 counter	RBBP9 inh	LYPLA2 conf	others
N#Cc1cnn2c3c(cnc12)C(=O)N1CCc2ccccc2C1C3 (configuration not stated)	0	0	10	0	42*	-11	44*
C=CCC1(CC=C)CCCN1C(=O)CC1C(=O)NCCN1Cc1cccc(OC)c1OC (configuration not stated)	-1	0	1	-2	3	-13	.
OC(COc1cccc2ccccc12)CN1CCN(c2cccc(Cl)c2)CC1 (configuration not stated)	4	4	13	-1	35*	0	22
C#CCOCCOCCOCCNc1nc(N2CCN(C(=O)CCCCCCCCCCNC(=O)[C@H]([C@@H](C)CC)n3cc(CCCCCN)nn3)CC2)nc(N2CCN(C(=O)CCCCCCCCCCNC(=O)[C@H]([C@@H](C)CC)n3cc(CCCCN=C(N)N)nn3)CC2)n1	-18	-7	11	-16	57*	.	56*
O=C1NC(Cc2c[nH]c3ccccc23)C(=O)N1Cc1ccccc1 (configuration not stated)	2	2	0	2	-1	.	.
CC1(C(=O)OCC(=O)Nc2ccc3ccccc3c2)CC1(Cl)Cl (configuration not stated)	-3	-2	-5	-5	-6	-12	.
Cc1cc(-c2onc(C)c2C(=O)Oc2ccc(Cl)cc2)no1	1	0	-2	5	-2	-6	.
Nc1nnn(CC(=O)N/N=C/c2ccccc2Cl)n1	2	0	1	-3	3	-1	.
COc1ccc([C@H]2CC(=O)C=C(c3cccc(C#N)c3)C2)cc1	0	.	12	-1	33*	.	26*
CN(C(=O)c1ccc(NC(=O)Cc2cccc(NC(=O)C3CCN(C(=O)C4CCCC4)CC3)c2)cc1)C1CCCC1	-5	.	3	-2	32*	.	-5
Cc1ccc(NC(=O)c2cccc(Oc3ccc([N+](=O)[O-])cc3)c2)c(C(=O)O)c1	-1	-10	0	-22	26*	.	38*
N#Cc1ccc(CN2CCN(CC(=O)NCCc3ccc(Cl)cc3Cl)CC2)cc1	-4	6	-1	7	27*	.	17
Cc1ccc2cc(CCNC(=O)c3cccs3)c(=O)[nH]c2c1C	5	3	-1	1	0	-8	.
COc1ccc(NC(=O)CSc2ccc3c4c(cccc24)C(=O)c2ccccc2-3)cc1	4	-1	-3	6	-4	-1	.
CCC(=O)Nc1nc(C)c(-c2csc(Nc3ccc(S(=O)(=O)Nc4cc(C)on4)cc3)n2)s1	.	.	.	.	.	-4	.
CC1Cc2ccccc2N1C(=O)CN1C(=O)NC(C)(CCc2ccccc2)C1=O (configuration not stated)	-5	-1	1	5	-4	.	.
CCOC(=O)C(=CNc1cscc1S(=O)(=O)C(C)C)C(=O)OCC	-7	2	0	-2	-1	2	.
CC(=O)c1ccc(N2CCN(C(=O)C3CCN(S(=O)(=O)c4ccc5c(c4)CC(C)N5C(C)=O)CC3)CC2)cc1 (configuration not stated)	0	-8	1	2	74*	.	73*	LYPLA2 ABPP=64*
COc1ccccc1Nc1ncc(C(=O)N2CCN(Cc3ccc(OC)c(OC)c3OC)CC2)c2ccccc12	-2	0	2	6	46*	0	24
CCCC(=O)Nc1ccc(N2CCN(C(=O)c3cc4ccccc4o3)CC2)cc1	1	0	10	2	45*	.	50*
COc1ccc(-n2c(C)cc(C(=O)Cn3nnc4ccccc4c3=O)c2C)cc1	-1	-2	-1	-13	27*	-2	20
CC(=O)c1ccc(OCc2cc(C(=O)N3CCC(c4ccncc4)CC3)no2)cc1	5	-2	3	-2	34*	.	37*
N/C(=N\OC(=O)c1cccc(C(F)(F)F)c1)c1cnccn1	1	2	-5	-4	2	.	.
CCC1(C)Cc2c(sc3nnn(CC(=O)Nc4ccccc4)c(=O)c23)CO1 (configuration not stated)	-2	-7	-3	-3	39*	0	38*
CN(C(=O)c1ccc(NC(=O)Cc2ccc(NC(=O)C3CCCN(C(=O)C4CC4)C3)cc2)cc1)C1CC1 (configuration not stated)	1	.	3	-1	60*	.	61*	LYPLA2 ABPP=45
SMILES	PAD4 FP inh	Fam108B counter	LYPLA1 counter	PME-1 inh	LYPLA2 counter	RBBP9 inh	LYPLA2 conf	others
COc1ccc(N2CCN(C(=O)COc3ccc(S(=O)(=O)N4CCOCC4)cc3C)CC2)cc1	-5	2	6	-1	28*	.	30*
O=C(COc1ccc(Br)cc1)NCC1COc2ccccc2O1 (configuration not stated)	1	.	2	4	6	.	.
O=C(c1ccc(OC2CCN(CCc3ccccc3)CC2)cc1)N1CCCC(CO)C1 (configuration not stated)	1	3	2	4	19	-2	.
CC(=O)Nc1cccc(C(=O)OC(C)C(=O)N2CCc3ccccc32)c1 (configuration not stated)	-1	0	0	6	28*	.	28*
O=C(Nc1ccc(Oc2ccccc2)cc1)C1CCN(c2c3c(nc4ncnn24)CCC3)CC1	2	-1	-2	-1	28*	1	22
CC(Sc1nncs1)C(=O)Nc1ccc(S(=O)(=O)Nc2ncccn2)cc1 (configuration not stated)	2	.	.	.	.	.	.
O=C(NCCN1CCCCC1)Nc1cccc(F)c1	-5	0	1	3	-6	.	.
O=C(O)c1ccc(CN2C(=O)c3ccc(Oc4ccc([N+](=O)[O-])cc4)cc3C2=O)cc1	-11	-4	-5	-5	59*	.	66*	LYPLA2 ABPP=59*
Cc1ccc(/C=C2\C(=O)ON=C2c2ccccc2)o1	-7	1	1	-5	-2	-10	.
Nc1ccc(S(=O)(=O)NC2=NCCCCC2)cc1	0	-1	-4	-10	-3	2	.
O=C(Cn1nnc2ccccc2c1=O)N[C@H](C(=O)O)c1ccccc1	-3	3	3	-2	-2	-6	.
